The results in this text go back to ChEMBL document CHEMBL1137174, “Synthesis and structural-activity relationships of 3-hydroxyquinazoline-2,4-dione antibacterial agents” (2004).

What is called MIC is the least concentration at which growth counts as inhibited. A higher MIC goes with weaker potency.

≈ marks a conversion by molar mass, not a printed value.

In experiment [1] the test system is Escherichia coli. Kind of experiment: Minimum inhibitory concentration required against Gram-negative Escherichia coli WT. The experiment is classed as functional. Summed up: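 Standard microtitration MIC determination against wild-type E. coli strain MC4100.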
Experiment [2] deals with Escherichia coli. Kind of experiment: Minimum inhibitory concentration required against Gram-negative Escherichia coli LKY. Format: functional. Summed up: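 Standard microtitration MIC determination against E. coli LKY, a cell-wall-deficient, semi-permeable strain.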
The test system of experiment [3] is Escherichia coli. Kind of experiment: Minimum inhibitory concentration required against Gram-negative Escherichia coli TLC. The experiment is classed as functional.
The test system of another experiment is Staphylococcus aureus. The experiment is described as follows: Minimum inhibitory concentration required against Gram-positive Staphylococcus aureus. The experiment is classed as functional.
The test system of another experiment is Streptococcus pyogenes. The experiment is described as follows: Minimum inhibitory concentration required against Gram-positive Streptococcus pyogenes. The experiment is classed as functional.
Experiment [4] addresses DNA gyrase (Escherichia coli) (UniProt P0AES6+P0AES4). The experiment is described as follows: Concentration required to inhibit in vitro DNA gyrase activity isolated from Escherichia coli. Format: protein-complex assay. An outline of the steps: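 DNA gyrase isolated and purified from E. coli H560. The end point is the lowest drug concentration […] that gives detectable cleavage of relaxed bacterial Col E1 plasmid DNA. Cleavage is read by agarose gel electrophoresis with ethidium bromide staining.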

The test system of a further experiment is Enterococcus faecalis. The experiment is described as follows: Minimum inhibitory concentration required against Gram-positive Enterococcus faecalis. Format: functional.

For the compound `NC1CN(c2cc3c(cc2F)c(=O)n(O)c(=O)n3C2CC2)C1`, the MIC is 16 µg/mL (≈ 52.2 µM) against Escherichia coli [1]; 0.25 µg/mL (≈ 0.816 µM) against Escherichia coli [2]; 0.5 µg/mL (≈ 1.63 µM) against Escherichia coli [3]; above 64 µg/mL in the experiment on Staphylococcus aureus; above 64 µg/mL against Streptococcus pyogenes. The compound further returned an Activity in experiment [4] of 18 µM.
Turning to `CN1CC2CN(c3cc4c(cc3F)c(=O)n(O)c(=O)n4C3CC3)CC2C1` (configuration not stated), the minimum inhibitory concentration (MIC) against Escherichia coli [1] came to 4 µg/mL (≈ 11.1 µM); against Escherichia coli [2] it was 2 µg/mL (≈ 5.55 µM); against Escherichia coli [3], 1 µg/mL (≈ 2.77 µM); against Enterococcus faecalis, 32 µg/mL (≈ 88.8 µM); in the experiment on Staphylococcus aureus, 32 µg/mL (≈ 88.8 µM); against Streptococcus pyogenes, 32 µg/mL (≈ 88.8 µM). In experiment [4], this compound yielded an Activity of 7.8 µM.
Regarding `O=c1[nH]c2cc(N3CCCC3)c(F)cc2c(=O)n1O`, the MIC in the experiment with Escherichia coli [1] turned out to be 64 µg/mL (≈ 241 µM); in the experiment with Escherichia coli [2], 32 µg/mL (≈ 121 µM); with Escherichia coli [3], 16 µg/mL (≈ 60.3 µM); in the experiment on Staphylococcus aureus, 8 µg/mL (≈ 30.2 µM); in the experiment with Streptococcus pyogenes, 32 µg/mL (≈ 121 µM). This compound also showed an Activity in experiment [4] above 100 µM.
Take `N[C@H]1CCN(c2cc3c(cc2F)c(=O)n(O)c(=O)n3C2CC2)C1`: the minimal inhibitory concentration (MIC) in the experiment with Escherichia coli [1] came to 1 µg/mL (≈ 3.12 µM); against Escherichia coli [2] it was 0.3 µg/mL (≈ 0.937 µM); with Escherichia coli [3], 0.25 µg/mL (≈ 0.78 µM); with Staphylococcus aureus it was 32 µg/mL (≈ 99.9 µM); with Streptococcus pyogenes it was 4 µg/mL (≈ 12.5 µM). The compound also gave an Activity in experiment [4] of 2 µM.
As to `C[C@H](N)[C@@H]1CCN(c2cc3c(cc2F)c(=O)n(O)c(=O)n3C2CC2)C1`, the MIC stood at 8 µg/mL (≈ 23 µM) against Escherichia coli [1]; 0.12 µg/mL (≈ 0.344 µM) against Escherichia coli [2]; 0.12 µg/mL (≈ 0.344 µM) against Escherichia coli [3]; 4 µg/mL (≈ 11.5 µM) with Enterococcus faecalis; 1 µg/mL (≈ 2.87 µM) in the experiment on Staphylococcus aureus; 0.5 µg/mL (≈ 1.44 µM) in the experiment with Streptococcus pyogenes. For the same compound, the Activity in experiment [4] came out at 6.4 µM.
As to `O=c1c2cc(F)c(N3C[C@@H]4CCCN[C@@H]4C3)cc2n(C2CC2)c(=O)n1O`, the MIC in the experiment with Escherichia coli [1] turned out to be 8 µg/mL (≈ 22.2 µM); in the experiment on Escherichia coli [2], 2 µg/mL (≈ 5.55 µM); against Escherichia coli [3], 1 µg/mL (≈ 2.77 µM); in the experiment with Enterococcus faecalis, 64 µg/mL (≈ 178 µM); in the experiment on Staphylococcus aureus, 32 µg/mL (≈ 88.8 µM); against Streptococcus pyogenes it was 32 µg/mL (≈ 88.8 µM). In experiment [4], the Activity was 5 µM.
Take `CN[C@@H](C)[C@@H]1CCN(c2cc3c(cc2F)c(=O)n(O)c(=O)n3C2CC2)C1`: the MIC against Escherichia coli [1] came to 32 µg/mL (≈ 88.3 µM); in the experiment with Escherichia coli [2], 4 µg/mL (≈ 11 µM); against Escherichia coli [3], 2 µg/mL (≈ 5.52 µM); with Enterococcus faecalis, 16 µg/mL (≈ 44.1 µM); in the experiment with Staphylococcus aureus it was 16 µg/mL (≈ 44.1 µM); in the experiment on Streptococcus pyogenes, 2 µg/mL (≈ 5.52 µM). The Activity in experiment [4] was 6.2 µM.
In the case of `N[C@@H]1[C@H]2CN(c3cc4c(cc3F)c(=O)n(O)c(=O)n4C3CC3)C[C@@H]12`, the minimum inhibitory concentration (MIC) in the experiment on Escherichia coli [1] was 1 µg/mL (≈ 3.01 µM); against Escherichia coli [2], 0.25 µg/mL (≈ 0.752 µM); with Escherichia coli [3] it was 0.25 µg/mL (≈ 0.752 µM); in the experiment on Enterococcus faecalis, 4 µg/mL (≈ 12 µM); in the experiment on Staphylococcus aureus, 4 µg/mL (≈ 12 µM); in the experiment with Streptococcus pyogenes, 2 µg/mL (≈ 6.02 µM). This compound came in with an Activity in experiment [4] of 0.7 µM.
Take `O=C(O)c1cn(C2CC2)c2cc(N3CCNCC3)c(F)cc2c1=O` [CIPROFLOXACIN]: the MIC was 0.4 µg/mL (≈ 1.21 µM) against Enterococcus faecalis, 4 µg/mL (≈ 12.1 µM) with Staphylococcus aureus and 2 µg/mL (≈ 6.04 µM) in the experiment on Streptococcus pyogenes. For the same compound, in experiment [4], the Activity amounted to 0.4 µM.
As for `N[C@H]1CCN(c2c(F)cc3c(=O)n(O)c(=O)n(C4CC4)c3c2Cl)C1`, the MIC amounted to 2 µg/mL (≈ 5.64 µM) in the experiment with Escherichia coli [1]; 0.5 µg/mL (≈ 1.41 µM) in the experiment on Escherichia coli [2]; 1 µg/mL (≈ 2.82 µM) in the experiment with Escherichia coli [3]; 32 µg/mL (≈ 90.2 µM) against Enterococcus faecalis; 16 µg/mL (≈ 45.1 µM) in the experiment with Staphylococcus aureus; 4 µg/mL (≈ 11.3 µM) against Streptococcus pyogenes. Besides, the Activity in experiment [4] stood at 1 µM.
In the case of `O=c1c2cc(F)c(N3CCC(CNCC(F)(F)F)C3)cc2n(C2CC2)c(=O)n1O` (configuration not stated), the MIC in the experiment with Escherichia coli [1] is above 64 µg/mL; against Escherichia coli [2] it was 1 µg/mL (≈ 2.4 µM); against Escherichia coli [3], 0.5 µg/mL (≈ 1.2 µM); against Enterococcus faecalis it was 16 µg/mL (≈ 38.4 µM); against Staphylococcus aureus, 4 µg/mL (≈ 9.61 µM); in the experiment on Streptococcus pyogenes, 16 µg/mL (≈ 38.4 µM). The compound further returned an Activity in experiment [4] of 8 µM.
For `NCC1CCN(c2cc3c(cc2F)c(=O)n(O)c(=O)n3C2CC2)C1` (configuration not stated), the minimum inhibitory concentration (MIC) against Escherichia coli [1] is 8 µg/mL (≈ 23.9 µM); with Escherichia coli [2], 1 µg/mL (≈ 2.99 µM); in the experiment on Escherichia coli [3], 1 µg/mL (≈ 2.99 µM); in the experiment with Staphylococcus aureus, 16 µg/mL (≈ 47.9 µM); in the experiment on Streptococcus pyogenes, 2 µg/mL (≈ 5.98 µM).
Take `O=c1c2cc(F)c(-n3ccnc3)cc2n(C2CC2)c(=O)n1O`: the MIC in the experiment with Escherichia coli [1] was above 64 µg/mL; with Escherichia coli [2], 8 µg/mL (≈ 26.5 µM); in the experiment with Escherichia coli [3] it was 2 µg/mL (≈ 6.62 µM); against Enterococcus faecalis it was 64 µg/mL (≈ 212 µM); in the experiment with Staphylococcus aureus, 64 µg/mL (≈ 212 µM); in the experiment with Streptococcus pyogenes, 64 µg/mL (≈ 212 µM). This compound had an Activity in experiment [4] of 0.4 µM.
For the compound `O=c1c2cc(F)c(N3CCCC3)cc2n(C2CC2)c(=O)n1O`, the minimal inhibitory concentration (MIC) stood at 8 µg/mL (≈ 26.2 µM) against Escherichia coli [1]; 0.1 µg/mL (≈ 0.328 µM) with Escherichia coli [2]; 0.13 µg/mL (≈ 0.426 µM) against Escherichia coli [3]; 1 µg/mL (≈ 3.28 µM) in the experiment with Staphylococcus aureus; 16 µg/mL (≈ 52.4 µM) in the experiment with Streptococcus pyogenes. Further, the Activity in experiment [4] came out at 7 µM.
In the case of `CC(C)(N)[C@@H]1CCN(c2cc3c(cc2F)c(=O)n(O)c(=O)n3C2CC2)C1`, the MIC against Escherichia coli [1] came to 8 µg/mL (≈ 22.1 µM); against Escherichia coli [2], 2 µg/mL (≈ 5.52 µM); against Escherichia coli [3], 0.5 µg/mL (≈ 1.38 µM); in the experiment with Enterococcus faecalis, 16 µg/mL (≈ 44.1 µM); against Staphylococcus aureus, 16 µg/mL (≈ 44.1 µM); against Streptococcus pyogenes, 32 µg/mL (≈ 88.3 µM). For the same compound, the Activity in experiment [4] worked out at 2.2 µM.
Consider `N[C@H]1CCN(c2c(F)cc3c(=O)n(O)c(=O)n(C4CC4)c3c2F)C1`, for which the MIC in the experiment on Escherichia coli [1] turned out to be 8 µg/mL (≈ 23.6 µM); in the experiment with Escherichia coli [2] it was 2 µg/mL (≈ 5.91 µM); against Escherichia coli [3], 1 µg/mL (≈ 2.96 µM); with Enterococcus faecalis, 16 µg/mL (≈ 47.3 µM); with Staphylococcus aureus, 32 µg/mL (≈ 94.6 µM); with Streptococcus pyogenes it was 16 µg/mL (≈ 47.3 µM). The Activity in experiment [4] worked out at 0.28 µM.
Regarding `O=c1c2cc(F)c(N3CCCC3)cc2n(-c2ccc(F)cc2F)c(=O)n1O`, the MIC was above 64 µg/mL in the experiment on Escherichia coli [1]; 32 µg/mL (≈ 84.8 µM) against Escherichia coli [2]; 32 µg/mL (≈ 84.8 µM) in the experiment with Escherichia coli [3]; 64 µg/mL (≈ 170 µM) with Enterococcus faecalis; 64 µg/mL (≈ 170 µM) against Staphylococcus aureus; 32 µg/mL (≈ 84.8 µM) in the experiment with Streptococcus pyogenes. The compound also came in with an Activity in experiment [4] above 100 µM.
For `CCn1c(=O)n(O)c(=O)c2cc(F)c(N3CCCC3)cc21`, the MIC in the experiment on Escherichia coli [1] was above 64 µg/mL; against Escherichia coli [2], 2 µg/mL (≈ 6.82 µM); against Escherichia coli [3] it was 1 µg/mL (≈ 3.41 µM); in the experiment on Staphylococcus aureus, 32 µg/mL (≈ 109 µM); against Streptococcus pyogenes, 32 µg/mL (≈ 109 µM). In addition, the Activity in experiment [4] is above 100 µM.
With `O=c1c2cc(F)c(N3CCCC3)cc2n(CC2CC2)c(=O)n1O`, the minimum inhibitory concentration (MIC) against Escherichia coli [1] stood at 32 µg/mL (≈ 100 µM); in the experiment with Escherichia coli [2], 0.5 µg/mL (≈ 1.57 µM); in the experiment with Escherichia coli [3], 0.5 µg/mL (≈ 1.57 µM); against Enterococcus faecalis it was 64 µg/mL (≈ 200 µM); in the experiment on Staphylococcus aureus, 8 µg/mL (≈ 25.1 µM); in the experiment with Streptococcus pyogenes it was 8 µg/mL (≈ 25.1 µM). In addition, in experiment [4], the Activity stood at 13 µM.
`Cn1c(=O)n(O)c(=O)c2cc(F)c(N3CCCC3)cc21`: the MIC was 32 µg/mL (≈ 115 µM) in the experiment with Escherichia coli [1]; 16 µg/mL (≈ 57.3 µM) against Escherichia coli [2]; 8 µg/mL (≈ 28.6 µM) with Escherichia coli [3]; above 64 µg/mL with Enterococcus faecalis; above 64 µg/mL against Staphylococcus aureus; above 64 µg/mL with Streptococcus pyogenes. Moreover, the Activity in experiment [4] was above 100 µM.
On to `O=c1c2cc(F)c(N3CCCC3)cc2n(Cc2ccccc2)c(=O)n1O`, for which the MIC against Escherichia coli [1] is above 64 µg/mL; in the experiment with Escherichia coli [2] it was 32 µg/mL (≈ 90 µM); against Escherichia coli [3] it was 16 µg/mL (≈ 45 µM); in the experiment with Enterococcus faecalis, above 64 µg/mL; with Staphylococcus aureus, 16 µg/mL (≈ 45 µM); in the experiment on Streptococcus pyogenes it was 32 µg/mL (≈ 90 µM). The compound further showed an Activity in experiment [4] above 100 µM.
